Data from ChEMBL document CHEMBL4138104, “Indole carboxylic acid esters of melampomagnolide B are potent anticancer agents against both hematological and solid tumor cells” (Eur J Med Chem, 2017).

Experiments:
M14 = assay: Growth inhibition of human M14 cells incubated for 48 hrs by sulforhodamine B assay; assay type: functional; conditions: M14, 48 h
Summary of the method: (§1)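 NCI-60 screen. Compounds were dosed at five concentrations spanning 10^-4 to 10^-8 M for 48 h at 37 °C. Cells were TCA-fixed, stained with 0.4% SRB and read at 515 nm against time-zero and vehicle controls. GI50 is the concentration giving a 50% reduction in net protein increase.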

IGROV-1 = assay: Growth inhibition of human IGROV1 cells incubated for 48 hrs by sulforhodamine B assay; assay type: functional; conditions: IGROV-1, 48 h; summary of the method: as §1
786-0 = assay: Growth inhibition of human 786-0 cells incubated for 48 hrs by sulforhodamine B assay; assay type: functional; conditions: 786-0, 48 h; summary of the method: as §1
TK-10 = assay: Growth inhibition of human TK10 cells incubated for 48 hrs by sulforhodamine B assay; assay type: functional; conditions: TK-10, 48 h
Summary of the method: (§2)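 NCI-60 screen run at NCI. Cells grown in RPMI medium with 5% FBS and 2 mM L-glutamine, plated at 5,000–40,000 cells/well, and preincubated 24 h at 37 °C. Time-zero plates were TCA-fixed. Compounds came from DMSO stocks and were tested at five concentrations from 10^-4 to 10^-8 M for 48 h. Cells were then TCA-fixed, stained with 0.4% SRB, and OD read at 515 nm. GI50 is the concentration giving a 50% reduction in net protein increase versus control.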

SK-MEL-5 = assay: Growth inhibition of human SK-MEL-5 cells incubated for 48 hrs by sulforhodamine B assay; assay type: functional; conditions: SK-MEL-5, 48 h; summary of the method: as §1
EKVX = assay: Growth inhibition of human EKVX cells incubated for 48 hrs by sulforhodamine B assay; assay type: functional; summary of the method: as §1
MDA-MB-435 = assay: Growth inhibition of human MDA-MB-435 cells incubated for 48 hrs by sulforhodamine B assay; assay type: functional; conditions: MDA-MB-435, 48 h; summary of the method: as §1
MDA-MB-468 = assay: Growth inhibition of human MDA-MB-468 cells incubated for 48 hrs by sulforhodamine B assay; assay type: functional; conditions: MDA-MB-468, 48 h; summary of the method: as §1
SK-MEL-2 = assay: Growth inhibition of human SK-MEL-2 cells incubated for 48 hrs by sulforhodamine B assay; assay type: functional; conditions: SK-MEL-2, 48 h; summary of the method: as §1
SNB-75 = assay: Growth inhibition of human SNB75 cells incubated for 48 hrs by sulforhodamine B assay; assay type: functional; conditions: SNB-75, 48 h; summary of the method: as §2
HOP-62 = assay: Growth inhibition of human HOP62 cells incubated for 48 hrs by sulforhodamine B assay; assay type: functional; conditions: HOP-62, 48 h; summary of the method: as §1
Hs-578T = assay: Growth inhibition of human Hs 578T cells incubated for 48 hrs by sulforhodamine B assay; assay type: functional; summary of the method: as §1
ACHN = assay: Growth inhibition of human ACHN cells incubated for 48 hrs by sulforhodamine B assay; assay type: functional; summary of the method: as §1
MDA-MB-231 = assay: Growth inhibition of human MDA-MB-231/ATCC cells incubated for 48 hrs by sulforhodamine B assay; assay type: functional; conditions: MDA-MB-231, 48 h; summary of the method: as §1
OVCAR-4 = assay: Growth inhibition of human OVCAR4 cells incubated for 48 hrs by sulforhodamine B assay; assay type: functional; conditions: OVCAR-4, 48 h; summary of the method: as §1
BT-549 = assay: Growth inhibition of human BT549 cells incubated for 48 hrs by sulforhodamine B assay; assay type: functional; conditions: BT-549, 48 h; summary of the method: as §1
COLO 205 = assay: Growth inhibition of human COLO205 cells incubated for 48 hrs by sulforhodamine B assay; assay type: functional; conditions: COLO 205, 48 h; summary of the method: as §1
K562 = assay: Growth inhibition of human K562 cells incubated for 48 hrs by sulforhodamine B assay; assay type: functional; conditions: K562, 48 h; summary of the method: as §1
PC-3 = assay: Growth inhibition of human PC3 cells incubated for 48 hrs by sulforhodamine B assay; assay type: functional; conditions: PC-3, 48 h; summary of the method: as §1
SR = assay: Growth inhibition of human SR cells incubated for 48 hrs by sulforhodamine B assay; assay type: functional; summary of the method: as §2
OVCAR-3 = assay: Growth inhibition of human OVCAR3 cells incubated for 48 hrs by sulforhodamine B assay; assay type: functional; conditions: OVCAR-3, 48 h; summary of the method: as §1
DU-145 = assay: Growth inhibition of human DU145 cells incubated for 48 hrs by sulforhodamine B assay; assay type: functional; conditions: DU-145, 48 h; summary of the method: as §1
[1] = Potency index, ratio of melampomagnolide-B EC50 to compound EC50 for human M9-ENL1 cells; assay type: functional
Summary of the method: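 M9-ENL1 AML cells, derived by MLL-ENL transduction of human blood cells, were plated at 10^6 cells/mL in alpha-MEM with 5% human plasma, 20% FBS, SCF, IL-3, IL-7 and FLT3 ligand. Exposure was 24 h. Non-apoptotic (Annexin V/7-AAD double-negative) fraction was normalized to vehicle, in triplicate, to give EC50. PTL and MMB were run as reference controls.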

T47D = assay: Growth inhibition of human T47D cells incubated for 48 hrs by sulforhodamine B assay; assay type: functional; summary of the method: as §2
[2] = Induction of apoptosis in AML02 cells isolated from acute myelogenous leukemia patient after 24 hrs by annexin V/7-AAD/propidium iodide staining-based flow cytometric method; assay type: functional, cell-based; conditions: Homo sapiens
Summary of the method: (§3)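 Primary AML specimens from consenting patients were Ficoll-separated and some were cryopreserved. Cells were held 1 h in serum-free IMDM with 20% BIT 9500, LDL and beta-mercaptoethanol before drug. Drugs were diluted from DMSO stock into PBS, final DMSO ≤0.5%. Dosing was 0.5–10 μM for 24 h. Annexin V/7-AAD flow cytometry scored double-negative (non-apoptotic) cells, normalized to vehicle, in triplicate, and EC50 came from dose-response curves.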

[3] = Induction of apoptosis in AML04 cells isolated from acute myelogenous leukemia patient after 24 hrs by annexin V/7-AAD/propidium iodide staining-based flow cytometric method; assay type: functional, cell-based; conditions: Homo sapiens; summary of the method: as §3
[4] = Induction of apoptosis in AML03 cells isolated from acute myelogenous leukemia patient after 24 hrs by annexin V/7-AAD/propidium iodide staining-based flow cytometric method; assay type: functional, cell-based; conditions: Homo sapiens; summary of the method: as §3
[5] = Induction of apoptosis in AML01 cells isolated from acute myelogenous leukemia patient after 24 hrs by annexin V/7-AAD/propidium iodide staining-based flow cytometric method; assay type: functional, cell-based; conditions: Homo sapiens, AML01, 24 h; summary of the method: as §3
CAKI-1 = assay: Growth inhibition of human Caki1 cells incubated for 48 hrs by sulforhodamine B assay; assay type: functional; conditions: CAKI-1, 48 h; summary of the method: as §1

Compound | GI50 (M14) [nM] | GI50 (IGROV-1) [nM] | GI50 (786-0) [nM] | GI50 (TK-10) [nM] | GI50 (SK-MEL-5) [nM] | GI50 (EKVX) [nM] | GI50 (MDA-MB-435) [nM] | GI50 (MDA-MB-468) [nM] | GI50 (SK-MEL-2) [nM] | GI50 (SNB-75) [nM] | GI50 (HOP-62) [nM] | GI50 (Hs-578T) [nM] | GI50 (MDA-MB-231) [nM] | GI50 (OVCAR-4) [nM] | GI50 (COLO 205) [nM] | GI50 (K562) [nM] | GI50 (PC-3) [nM] | GI50 (OVCAR-3) [nM] | Ratio IC50 [1] | GI50 (T47D) [nM] | further results
C=C1C(=O)O[C@@H]2[C@H]3O[C@]3(C)CC/C=C(/COC(=O)c3c[nH]c4ccccc34)CC[C@@H]12 | 220 | 250 | 320 | 280 | 200 | 310 | 240 | 190 | 230 | 200 | 820 | 610 | 190 | 250 | 240 | 270 | 380 | 200 | 2 - 20 | 400 | GI50 (ACHN): 210 nM; GI50 (BT-549): 170 nM; GI50 (SR): 280 nM; GI50 (DU-145): 380 nM
C=C1C(=O)O[C@@H]2[C@H]3O[C@]3(C)CC/C=C(/COC(=O)c3cn(C)c4ccccc34)CC[C@@H]12 | 1410 | 690 | 1460 | 1100 | 1420 | 960 | 1350 | 440 | 1380 | 1090 | 1810 | 2390 | 1050 | 1140 | 1240 | 400 | 1470 | 380 | 2 - 20 | 1190 | GI50 (ACHN): 820 nM; GI50 (BT-549): 510 nM; GI50 (SR): 340 nM; GI50 (DU-145): 1010 nM
C=C1C(=O)O[C@@H]2C3O[C@]3(C)CC/C=C(\C)CC[C@@H]12 (stereo partly specified) | – | 21100 | – | – | – | 17300 | – | – | – | 48400 | 49000 | – | – | 21500 | – | 22600 | – | 17400 | – | – | EC50 [2]: 6300 nM; EC50 [3]: 13000 nM; EC50 [4]: 1900 nM; EC50 [5]: 5200 nM; GI50 (CAKI-1): 9350 nM
C=C1C(=O)O[C@@H]2[C@H]3O[C@]3(C)CC/C=C(/COC(=O)c3cc4ccccc4o3)CC[C@@H]12 | 1430 | 1390 | 1810 | 3010 | 1520 | 2020 | 1430 | 1500 | 1770 | 1340 | 2480 | 2910 | 1640 | 1560 | 1550 | 1150 | 1760 | 480 | 2 - 20 | 1350 | GI50 (ACHN): 1440 nM; GI50 (BT-549): 1480 nM; GI50 (SR): 1150 nM; GI50 (DU-145): 1180 nM
C=C1C(=O)O[C@@H]2[C@H]3O[C@]3(C)CC/C=C(/COC(=O)c3cc4cc(Cl)ccc4[nH]3)CC[C@@H]12 | 1470 | 1380 | 1510 | 1750 | 1910 | 1400 | 1240 | 1890 | 1730 | 570 | 2220 | 2250 | 1320 | 1330 | 1720 | 1140 | 2420 | 1250 | 2 - 20 | 1340 | GI50 (ACHN): 1350 nM; GI50 (BT-549): 1310 nM; GI50 (SR): 770 nM; GI50 (CAKI-1): 1190 nM
C=C1C(=O)O[C@@H]2[C@H]3O[C@]3(C)CC/C=C(/COC(=O)CCCc3c[nH]c4ccccc34)CC[C@@H]12 | 1660 | 1630 | 1600 | 1640 | 1740 | 2020 | 1730 | 1760 | 1960 | 12600 | 6540 | 3190 | 1780 | 1660 | 1860 | 2600 | 1920 | 1530 | 2 - 20 | 2170 | GI50 (BT-549): 1370 nM; GI50 (SR): 1730 nM; GI50 (DU-145): 1670 nM
C=C1C(=O)O[C@@H]2[C@H]3O[C@]3(C)CC/C=C(/COC(=O)c3cc4ccccc4s3)CC[C@@H]12 | 1750 | 1760 | 1520 | 1550 | 1750 | 1690 | 1330 | 1630 | 1750 | 3520 | 1810 | 2890 | 1970 | 2080 | 1710 | 810 | 1830 | 440 | 2 - 20 | 1470 | GI50 (ACHN): 1500 nM; GI50 (SR): 520 nM; GI50 (DU-145): 1050 nM; GI50 (CAKI-1): 1460 nM
C=C1C(=O)O[C@@H]2[C@H]3O[C@]3(C)CC/C=C(/COC(=O)c3cc4cc(F)ccc4[nH]3)CC[C@@H]12 | 1890 | 1440 | 1780 | 1830 | 1850 | 1580 | 1500 | 1860 | 1950 | 11100 | 2920 | 2950 | 1590 | 1670 | 1640 | 2240 | 1700 | 1200 | 2 - 20 | 1560 | GI50 (ACHN): 1460 nM; GI50 (SR): 2030 nM; GI50 (DU-145): 1670 nM; GI50 (CAKI-1): 1200 nM
C=C1C(=O)O[C@@H]2[C@H]3O[C@]3(C)CC/C=C(/COC(=O)c3cc4cc(OC)ccc4[nH]3)CC[C@@H]12 | 1270 | 1480 | 1270 | 1280 | 1740 | 1500 | 620 | 1130 | 1600 | – | 1640 | 3090 | 1580 | 1630 | 1180 | 560 | 1830 | 930 | 2 - 20 | 1300 | EC50 [2]: 3300 nM; EC50 [3]: 3300 nM; GI50 (ACHN): 810 nM; EC50 [4]: 2200 nM; GI50 (BT-549): 1060 nM; GI50 (DU-145): 1030 nM; EC50 [5]: 3000 nM; GI50 (CAKI-1): 1710 nM
